Hits are enriched below; roughly 3.5% of the tested compounds scored in any of these assays.
RGS4 act – RGS4 potentiation or activation; 310,000 compounds, 0.92% hits; B-score at 10 µM; AID 463111; HEK293 M3R/inducible RGS4, carbachol calcium flux Fluo4; hits give low values;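 active means B-score of the integrated calcium signal more than 4 SD below the library mean, with starting fluorescence not abnormally high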;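 further: negative B-score means reduced calcium response which marks RGS4 activation or potentiation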
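Material: M3R-expressing HEK293 line, RGS4 induced by doxycycline | Schedule: Overnight RGS4 induction, 30 min dye load 37 °C, 20 min compound RT | Measured by: Fluo4 fluorescence kinetic imaging of calcium | Read-out: Integrated calcium ratio converted to B score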
MrgX1 antagonist – antagonists of human MrgX1 receptor | Q96LB2 | MRGX1-HEK293 calcium flux, Fluo-4, BAM8-22 antagonism; hits give low values | B-score at 10 µM | 310,000 compounds, 1.3% hits;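 active means calcium-response B-score plate-corrected more than 3 library SD below zero, starting fluorescence within 5 deviations, no agonist response on first addition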;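 further: peak minus trough fluorescence over baseline after final BAM8-22 challenge near maximal dose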
Target sequence (Q96LB2 whole entry, looked up): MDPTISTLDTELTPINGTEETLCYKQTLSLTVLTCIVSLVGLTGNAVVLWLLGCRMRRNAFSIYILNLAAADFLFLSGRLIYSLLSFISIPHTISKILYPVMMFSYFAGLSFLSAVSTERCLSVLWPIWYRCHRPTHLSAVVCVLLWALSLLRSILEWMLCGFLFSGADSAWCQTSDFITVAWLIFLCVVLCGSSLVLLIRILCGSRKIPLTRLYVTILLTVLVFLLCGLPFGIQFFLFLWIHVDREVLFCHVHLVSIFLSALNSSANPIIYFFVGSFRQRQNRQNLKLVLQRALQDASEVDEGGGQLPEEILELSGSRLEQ
MrgX1 allo act – allosterically activates human MrgX1 receptor signaling. MrgX1-HEK293, Fluo-4 calcium flux, FDSS; hits give high values. B-score at 10 µM. 310,000 compounds, 0.63% hits. AID 588675;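 active means plate-corrected calcium response at least 3 library SD above typical, normal starting fluorescence, not activating the receptor alone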;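 further: compound read alongside a low EC10 to EC30 dose of BAM8-22 agonist; peak minus trough fluorescence over baseline measured at the second addition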
RGS4 block – human RGS4 inhibition | HEK293 M3R/RGS4 inducible, Fluo-4 calcium flux; hits give high values; triggered by carbachol at its EC20 | B-score at 10 µM | 310,000 compounds, 0.45% hits | P49798;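 active means B-score, a plate-corrected calcium signal, over three deviations above library mean, with baseline fluorescence within five deviations of library mean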;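 further: RGS4 expression induced by doxycycline in cells with stable M3 receptor; B-score is computed from the integrated fluorescence ratio over baseline after carbachol; higher B-score means a larger calcium signal and so more RGS4 inhibition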
Target sequence (P49798 whole entry, looked up): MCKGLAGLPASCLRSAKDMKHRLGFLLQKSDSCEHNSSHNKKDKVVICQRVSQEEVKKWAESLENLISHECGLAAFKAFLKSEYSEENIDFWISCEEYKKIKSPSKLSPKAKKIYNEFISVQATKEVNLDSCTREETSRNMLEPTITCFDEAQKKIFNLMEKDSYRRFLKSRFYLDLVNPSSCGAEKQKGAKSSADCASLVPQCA
MrgX1 agonist – activates human MrgX1 receptor signaling; B-score at 10 µM; Q96LB2; 310,000 compounds, 0.44% hits; MrgX1-HEK293 cells, Fluo-4 calcium fluorescence, agonist mode; hits give high values;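 active means calcium response B-score plate-corrected fluorescence ratio at least 3 library SD, with starting fluorescence B-score inside 5 SD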
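times = overnight plating, then 30 min 37 °C plus 30 min room-temperature dye loading | assay system = stable human MrgX1 HEK293 cell line | input = fifteen thousand cells per well | signal = kinetic calcium dye fluorescence, Fluo-4 NW | dosing = compound delivered in addition one of three | read-out = B-scored fluorescence response ratio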
* hit, by the source's call; i = inactive; . = not tested or not shown.

SMILES	RGS4 act	MrgX1 antagonist	MrgX1 allo act	RGS4 block	MrgX1 agonist
CCN(CC)CCSc1nc2ccccc2c(=S)n1-c1ccccc1	-8.03*	i	i	i	i
Cc1ccc(S(=O)(=O)NNC(=O)C(O)(c2ccccc2)c2ccccc2)cc1	i	i	i	i	i
COCCCNc1nc2ccccc2nc1NS(=O)(=O)c1ccc(C)cc1C	i	i	i	i	i
CC(C)C[C@H]1CN=C(Nc2ccccc2)N1CC1CCC(C(C)(C)C)CC1 (some centres undefined)	.	i	6.91*	.	i
Cc1ccc(C(NC(=O)N2CCCC2)C(Cl)Cl)cc1F (centres undefined)	i	-4.78*	i	i	i
Cc1ccc(NC(=O)C(C)OC(=O)c2ccc(NC(=O)CC#N)cc2)cc1S(=O)(=O)N1CCOCC1 (centres undefined)	i	-4.54*	i	i	i
CC(=O)CCc1ccc(OCCCCN2CCC(Cc3ccccc3)CC2)cc1	-7.15*	i	i	i	i
COc1ccc(CNC(=O)COc2ccc(S(=O)(=O)N3CCCCC3)cc2Cl)cc1	-7.06*	i	i	i	i
CN1CCN(C2=C(Cl)C(=O)N(c3ccc(Cl)cc3)C2=O)CC1	i	i	i	i	i
CCN(CC1COc2ccccc2O1)S(=O)(=O)c1ccc(C)cc1 (centres undefined)	i	i	i	i	i
C/C(=N\OCc1nc2ccccc2c(=O)n1/N=C/c1cc([N+](=O)[O-])ccc1O)c1ccccc1	i	i	7.34*	i	i
CCOc1ccc(CN2CCC(C(=O)Nc3cccc(-c4ccn[nH]4)c3)CC2)cc1Cl	i	i	i	i	i
O=c1c2ccccc2nc(COc2ccccc2)n1/N=C/c1ccc(O)cc1O	-7.81*	i	i	i	i
CC(C)OCCCNC(=O)c1cn(C)c2ccc(S(=O)(=O)N(C)C3CCCCC3)cc2c1=O	i	i	i	i	i
CC(C)Cc1nc(SCC(=O)N2CCCCC2)c2c(=O)n(C)c(=O)n(C)c2n1	i	i	i	i	i
CCNC(=S)N(CCc1c(C)[nH]c2ccc(C)cc12)Cc1cccs1	i	i	i	i	i
COc1cccc(-c2ccc(NC(=O)C3CCCN(Cc4cnc(C)n4C)C3)cc2)c1 (centres undefined)	-7.09*	i	i	i	i
CCOC(=O)C1=C(COC(=O)CCNS(=O)(=O)c2ccc(NC(C)=O)cc2)NC(=O)NC1C (centres undefined)	i	i	i	i	i
O=S(=O)(CCSc1ccccn1)c1nc2ccccc2s1	i	i	i	i	34.1*
CC(=O)Oc1ccccc1C(=O)Nc1ccccc1C(=O)N1CCCCC1	i	i	i	i	i
CCn1nnc2cc(C(=O)NCC(c3ccccc3OC)N(C)C)ccc21 (centres undefined)	i	i	i	i	i
CC(C)CCc1noc(CN(C)CCC2CCOCC2)n1	i	i	i	i	i
CC1OC(O[C@H]2CC[C@]3(C)C4C=C[C@]56OC[C@@]7(CC[C@@H](C)[C@H](C)C75)[C@H](O)C[C@@]6(C)[C@]4(C)CC[C@H]3C2(C)C)C(OC2OC(CO)C(O)C(O)C2OC2OCC(O)C(O)C2O)C(O)C1O (some centres undefined)	-7.54*	.	.	i	.
CCN(CC)CCSc1nc2ccccc2n1Cc1ccccc1	-9.11*	i	i	i	i
Cc1ccc(C)c(N(C(=O)c2snc(C(N)=O)c2N)C(C(=O)NCC2CCCO2)c2cccs2)c1 (centres undefined)	i	i	i	i	i
SMILES	RGS4 act	MrgX1 antagonist	MrgX1 allo act	RGS4 block	MrgX1 agonist
CC(C)(C)NC(=O)COC(=O)c1ccc(Cl)nc1	i	i	i	i	i
CC(C)C(OC(=O)c1cccs1)C(=O)NCc1ccc2c(c1)OCO2 (centres undefined)	i	i	i	i	i
Cc1ccc(NC(=O)c2ccc([N+](=O)[O-])o2)c(C)c1	i	i	i	i	i
O=C(Nc1cccnc1)C1CC(=O)N(c2ccc(F)cc2)C1 (centres undefined)	i	i	i	i	i
Oc1ccccc1/C=N/n1c(COc2ccccc2)n[nH]c1=S	i	i	6.61*	i	i
CC(/C=N/n1c(-c2ccccc2)n[nH]c1=S)=C\c1ccco1	-7.21*	i	i	i	i
N#CC1=C2N=C(N)c3c(sc4c3CCCCC4)N2C2=C(C(=O)CCC2)C1c1ccccc1 (centres undefined)	i	i	i	i	i
COCCNC(=S)N/N=C/c1ccc(OCc2ccc(C(=O)OC)cc2)c(OC)c1	i	-4.89*	i	i	i
C=CCOc1cccc(C2/C(=C(/O)c3ccc(Cl)cc3)C(=O)C(=O)N2CCN2CCOCC2)c1 (centres undefined)	i	-4.97*	i	i	i
CSc1nnc(NC(=O)c2cc(=O)c3cc(C)cc(C)c3o2)s1	i	i	10.5*	i	i
O=C(N/N=C/C=C/c1ccccc1)C(O)c1ccccc1 (centres undefined)	i	-5.9*	i	i	i
COc1cc(NC(=O)CN(C)S(=O)(=O)c2ccc(-c3ccc(=O)[nH]n3)s2)cc(OC)c1	i	i	i	i	i
CC(C)/C(=N\NS(=O)(=O)c1ccc(Br)cc1)c1cccs1	i	i	i	i	i
COc1ccccc1C(=O)NCC(=O)N/N=C/c1cn[nH]c1-c1ccccc1	i	i	i	i	i
C=C1CC(C(=O)N/N=C/c2ccc(O)cc2)C1	i	-5.85*	i	i	i
O=C(Nc1ccc(Cl)cc1Cl)NC1CCN(S(=O)(=O)c2ccc(F)cc2)CC1	i	i	i	i	i
Cc1ccc(CN2CCN(Cc3ccccc3)C(CCO)C2)s1 (centres undefined)	i	i	i	i	i
CN1C(=O)/C(=C\c2ccc(N(C)C)cc2)OC1=S	i	i	i	i	63.1*
CN(C)c1cc[n+](CC(=O)N2c3ccccc3Sc3ccccc32)cc1	-8.07*	i	i	i	i
COc1ccc(S(=O)(=O)/N=C2/C=CC(=O)C(C)=C2C)cc1	i	i	i	i	i
CCOC(=O)N1CCN(C(=O)CCCCn2c(=S)[nH]c3ccsc3c2=O)CC1	i	i	i	i	i
C#CCOCCOCCOCCNc1nc(N2CCN(C(=O)Cn3cc(CCCN=C(N)N)nn3)CC2)nc(N2CCN(C(=O)[C@H](CCCCN)n3cc(CCCC)nn3)CC2)n1	.	i	i	.	i
COc1ccc(Nc2c([N+](=O)[O-])ccc3c2=NC2(CCCCC2)N=3)cc1	i	i	i	i	i
NC(=O)NC(=O)C(Nc1ccc(N2CCCCC2)cc1)c1ccccc1 (centres undefined)	-9.05*	i	i	i	i
CCOC(=O)C1=C(c2ccccc2)NC(=O)NC1c1cc(Cl)c(O)c(OC)c1 (centres undefined)	i	i	i	i	i
Cc1ccc(-n2nnnc2-c2cccs2)cc1[N+](=O)[O-]	-7.41*	i	i	i	i

High-throughput results as filed in PubChem.
